The text below walks through data of PubChem BioAssay AID623975 (Vanderbilt High Throughput Screening Facility, 2012).

Broadly, the EC50 is the concentration needed to bring the measured effect to its halfway point.

For the experiment, the target named is G protein-activated inward rectifier potassium channel 4 (Homo sapiens) + G protein-activated inward rectifier potassium channel 1 (Homo sapiens) (UniProt P48544+P48549). Nature of the experiment: activation of GIRK1/4-mediated thallium influx – cell-based, HEK-293 hGIRK1/4, thallium flux, FluoZin-2, concentration-response, dose response (AID 623975). The settings on record: HEK-293 hGIRK1/4, thallium flux FluoZin-2 fluorescence. The procedure, abridged:
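test system = HEK-293 line stably expressing hGIRK1/4 | also added = thallium stimulus at pH 7.4 with EC20 glutamate | schedule = FluoZin-2 AM dye loading ~60 min at room temperature, compound pretreatment 4 min | measured by = thallium-flux fluorescence with FluoZin-2 AM dye, F/F0 traces | repeats = triplicate wells per concentration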

Chain of G protein-activated inward rectifier potassium channel 4 (Homo sapiens) + G protein-activated inward rectifier potassium channel 1 (Homo sapiens) (P48544 whole entry, looked up): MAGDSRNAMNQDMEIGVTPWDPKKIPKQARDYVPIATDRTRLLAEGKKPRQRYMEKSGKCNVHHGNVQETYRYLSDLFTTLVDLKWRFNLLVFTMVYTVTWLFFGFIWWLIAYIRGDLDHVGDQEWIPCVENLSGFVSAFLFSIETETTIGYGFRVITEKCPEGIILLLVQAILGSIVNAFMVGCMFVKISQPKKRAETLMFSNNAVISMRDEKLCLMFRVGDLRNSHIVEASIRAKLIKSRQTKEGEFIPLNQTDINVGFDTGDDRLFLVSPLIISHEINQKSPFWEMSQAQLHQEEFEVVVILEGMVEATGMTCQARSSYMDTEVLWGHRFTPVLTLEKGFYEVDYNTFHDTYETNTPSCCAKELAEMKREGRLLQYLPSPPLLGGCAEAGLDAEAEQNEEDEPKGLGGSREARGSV
Chain of G protein-activated inward rectifier potassium channel 4 (Homo sapiens) + G protein-activated inward rectifier potassium channel 1 (Homo sapiens) (P48549 whole entry, looked up): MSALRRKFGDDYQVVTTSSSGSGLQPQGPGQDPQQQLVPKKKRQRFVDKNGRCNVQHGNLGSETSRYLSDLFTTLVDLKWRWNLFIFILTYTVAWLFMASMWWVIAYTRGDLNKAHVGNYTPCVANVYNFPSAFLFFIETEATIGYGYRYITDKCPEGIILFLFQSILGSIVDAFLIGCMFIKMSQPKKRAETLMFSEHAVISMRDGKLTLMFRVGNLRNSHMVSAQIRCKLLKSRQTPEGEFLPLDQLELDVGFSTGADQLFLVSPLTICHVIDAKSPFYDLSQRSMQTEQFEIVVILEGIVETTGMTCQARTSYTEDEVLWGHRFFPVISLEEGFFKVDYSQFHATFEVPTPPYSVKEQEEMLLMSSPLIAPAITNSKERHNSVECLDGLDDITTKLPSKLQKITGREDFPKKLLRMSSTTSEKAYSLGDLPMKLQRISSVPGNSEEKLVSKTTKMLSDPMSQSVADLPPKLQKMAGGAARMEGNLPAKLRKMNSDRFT

As for `Cc1cc(NC(=O)Nc2ccc(F)c(F)c2)n(-c2ccccc2)n1`, the half-maximal effective concentration (EC50) is 1120 nM.
